In ChEMBL document CHEMBL1811848 (Bioorg Med Chem Lett, 2011):

Columns and labels:
[1] = molecular target: T1, Peroxisome proliferator-activated receptor gamma (Homo sapiens, UniProt P37231); assay: Transactivation of human PPARgamma expressed in human HepG2 cells co-transfected with PPRE3-TK-Luc by luciferase reporter gene assay; type: cell-based
T1 sequence (P37231 whole entry): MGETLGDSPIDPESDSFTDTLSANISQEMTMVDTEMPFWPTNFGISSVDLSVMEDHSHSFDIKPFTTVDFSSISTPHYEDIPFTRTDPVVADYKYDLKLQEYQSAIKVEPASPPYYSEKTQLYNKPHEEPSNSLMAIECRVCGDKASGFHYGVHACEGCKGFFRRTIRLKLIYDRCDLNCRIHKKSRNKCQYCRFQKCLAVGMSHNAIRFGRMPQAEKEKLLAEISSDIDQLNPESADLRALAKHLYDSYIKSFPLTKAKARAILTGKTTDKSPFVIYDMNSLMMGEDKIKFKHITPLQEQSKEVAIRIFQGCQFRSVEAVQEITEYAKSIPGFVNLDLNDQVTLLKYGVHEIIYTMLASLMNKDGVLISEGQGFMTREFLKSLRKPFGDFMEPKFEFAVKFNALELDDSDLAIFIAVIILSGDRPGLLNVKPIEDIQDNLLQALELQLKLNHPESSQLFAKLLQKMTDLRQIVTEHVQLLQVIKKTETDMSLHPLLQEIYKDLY
In short: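 HepG2 cells transfected with pSG5 vector carrying hPPARα, hPPARγ or hPPARδ cDNA, co-transfected with PPRE3-TK-luc. Firefly luciferase activity measured with a commercial kit. β-galactosidase activity read on an ELISA reader. Controls: WY14643 (α), rosiglitazone (γ), GW501516 (δ).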

[2] = Tmax in fasting Wistar rat at 30 mg/kg, po; type: ADME, organism-based; set-up: dose 30 mg/kg, route oral; settings: in vivo
In short: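 Fasted male Wistar rats received one oral dose of 30 mg/kg. Plasma Cmax, T1/2 and Tmax are reported as mean ± SD of n = 3.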

Mus musculus [3] = assay: Hypolipidemic activity in Swiss albino mouse assessed as reduction in triglyceride level at 0.1 mg/kg, po; type: functional; set-up: scale not given: the % may be the effect or the level left
Mus musculus [4] = assay: Hypolipidemic activity in db/db mouse assessed as reduction in triglyceride level at 0.003 mg/kg, po; type: functional; set-up: scale not given: the % may be the effect or the level left
Mus musculus [5] = assay: Hypolipidemic activity in db/db mouse assessed as reduction in triglyceride level at 1 mg/kg, po; type: functional; set-up: scale not given: the % may be the effect or the level left
Mus musculus [6] = assay: Antihyperglycemic activity in db/db mouse assessed as reduction in plasma glucose level at 0.3 mg/kg, po; type: functional; set-up: scale not given: the % may be the effect or the level left
Mus musculus [7] = assay: Antihyperglycemic activity in db/db mouse assessed as reduction in plasma glucose level at 1 mg/kg, po; type: functional; set-up: scale not given: the % may be the effect or the level left
Mus musculus [8] = species on record: Mus musculus; assay: Antihyperglycemic activity in db/db mouse assessed as reduction in plasma glucose level; type: functional
Rattus norvegicus [9] = assay: Toxicity in male Wistar rat assessed as heart to body weight ratio at 30 mg/kg, po measured after 28 days (reference value: 0.383 +/- 0.012); type: organism-based; set-up: dose 30 mg/kg, route oral; settings: in vivo, 672 h
Rattus norvegicus [10] = assay: Toxicity in male Wistar rat assessed as spleen to body weight ratio at 30 mg/kg, po measured after 28 days (reference value: 0.215 +/- 0.007); type: organism-based; set-up: dose 30 mg/kg, route oral; settings: in vivo, 672 h
Rattus norvegicus [11] = assay: Toxicity in male Wistar rat assessed as adrenal to body weight ratio at 3 mg/kg, po measured after 28 days (reference value: 0.018 +/- 0.001); type: organism-based; set-up: dose 3 mg/kg, route oral; settings: in vivo, 672 h
Rattus norvegicus [12] = assay: Toxicity in male Wistar rat assessed as adrenal to body weight ratio at 30 mg/kg, po measured after 28 days (reference value: 0.018 +/- 0.001); type: organism-based; set-up: dose 30 mg/kg, route oral; settings: in vivo, 672 h
Rattus norvegicus [13] = assay: Toxicity in male Wistar rat assessed as epididymine to body weight ratio at 3 mg/kg, po measured after 28 days (reference value: 0.391 +/- 0.017); type: organism-based; set-up: dose 3 mg/kg, route oral; settings: in vivo, 672 h
Rattus norvegicus [14] = assay: Toxicity in male Wistar rat assessed as thymus to body weight ratio at 30 mg/kg, po measured after 28 days (reference value: 0.081 +/- 0.013); type: organism-based; set-up: dose 30 mg/kg, route oral; settings: in vivo, 672 h
Rattus norvegicus [15] = assay: Toxicity in female Wistar rat assessed as adrenal to body weight ratio at 30 mg/kg, po measured after 28 days (reference value: 0.028 +/- 0.001); type: organism-based; set-up: dose 30 mg/kg, route oral; settings: in vivo, 672 h
Rattus norvegicus [16] = assay: Toxicity in female Wistar rat assessed as brain to body weight ratio at 3 mg/kg, po measured after 28 days (reference value: 0.970 +/- 0.023); type: organism-based; set-up: dose 3 mg/kg, route oral; settings: in vivo, 672 h
Rattus norvegicus [17] = assay: Toxicity in female Wistar rat assessed as ovary to body weight ratio at 30 mg/kg, po measured after 28 days (reference value: 0.039 +/- 0.005); type: organism-based, Female gonad; set-up: dose 30 mg/kg, route oral; settings: in vivo, 672 h
Rattus norvegicus [18] = assay: Toxicity in female Wistar rat assessed as uterus to body weight ratio at 30 mg/kg, po measured after 28 days (reference value: 0.233 +/- 0.041); type: organism-based; set-up: dose 30 mg/kg, route oral; settings: in vivo, 672 h
Rattus norvegicus [19] = assay: Toxicity in female Wistar rat assessed as thymus to body weight ratio at 3 mg/kg, po measured after 28 days (reference value: 0.094 +/-0.01); type: organism-based; set-up: dose 3 mg/kg, route oral; settings: in vivo, 672 h
Rattus norvegicus [20] = assay: Toxicity in female Wistar rat assessed as thymus to body weight ratio at 30 mg/kg, po measured after 28 days (reference value: 0.094 +/- 0.01); type: organism-based; set-up: dose 30 mg/kg, route oral; settings: in vivo, 672 h
Rattus norvegicus [21] = assay: Toxicity in female Wistar rat assessed as change in body weight at 3 mg/kg, po measured after 28 days relative to control; type: organism-based; set-up: dose 3 mg/kg, route oral; settings: in vivo, 672 h
In short: (§1)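 Wistar rats received 3 or 30 mg/kg orally for 28 days. Body weight was recorded weekly, and the % change in body weight over the study is tabulated.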

Rattus norvegicus [22] = assay: Toxicity in female Wistar rat assessed as change in body weight at 30 mg/kg, po measured after 28 days relative to control; type: organism-based; set-up: dose 30 mg/kg, route oral; settings: in vivo, 672 h; in short: as §1
Rattus norvegicus [23] = assay: Toxicity in male Wistar rat assessed as creatinine level at 30 mg/kg, po measured after 28 days (reference value: 0.47 +/- 0.03 mg/dl); type: organism-based; set-up: dose 30 mg/kg, route oral; settings: in vivo, 672 h
Rattus norvegicus [24] = assay: Toxicity in male Wistar rat assessed as SGPT level at 3 mg/kg, po measured after 28 days (reference value: 34.24 +/- 2.13 U/L); type: organism-based; set-up: dose 3 mg/kg, route oral; settings: in vivo, 672 h
Rattus norvegicus [25] = assay: Toxicity in male Wistar rat assessed as urea level at 30 mg/kg, po measured after 28 days (reference value: 30.52 +/- 0.79 mg/dl); type: organism-based; set-up: dose 30 mg/kg, route oral; settings: in vivo, 672 h
Rattus norvegicus [26] = assay: Toxicity in female Wistar rat assessed as hemoglobin level at 30 mg/kg, po measured after 28 days (reference value: 11.90 +/- 0.19 g/dl); type: organism-based; set-up: dose 30 mg/kg, route oral; settings: in vivo, 672 h
Rattus norvegicus [27] = assay: Toxicity in female Wistar rat assessed as […] level at 3 mg/kg, po measured after 28 days (reference value: 172.38 +/- 7.18 U/L); type: organism-based; set-up: dose 3 mg/kg, route oral; settings: in vivo, 672 h
Rattus norvegicus [28] = assay: Toxicity in female Wistar rat assessed as SGOT level at 3 mg/kg, po measured after 28 days (reference value: 155.70 +/- 6.56 U/L); type: organism-based; set-up: dose 3 mg/kg, route oral; settings: in vivo, 672 h
Rattus norvegicus [29] = assay: Toxicity in female Wistar rat assessed as SGPT level at 3 mg/kg, po measured after 28 days (reference value: 30.44 +/- 1.59 U/L); type: organism-based; set-up: dose 3 mg/kg, route oral; settings: in vivo, 672 h
Rattus norvegicus [30] = assay: Toxicity in female Wistar rat assessed as albumin level at 30 mg/kg, po measured after 28 days (reference value: 3.92 +/- 0.18 g.dl); type: organism-based; set-up: dose 30 mg/kg, route oral; settings: in vivo, 672 h
Rattus norvegicus [31] = assay: Toxicity in female Wistar rat assessed as urea level at 30 mg/kg, po measured after 28 days (reference value: 33.05 +/- 2.02 mg/dl); type: organism-based; set-up: dose 30 mg/kg, route oral; settings: in vivo, 672 h

Q: Which EC50 [1] does the source give for `CCO[C@@H](Cc1ccc(OCCc2nc(-c3ccc(C)s3)oc2C)cc1)C(=O)O` here?
A: 0.018 nM

Q: What about the Tmax [2] of the same molecule?
A: 40 min

Q: And the Activity (Mus musculus [3])?
A: 71.8%

Q: What about the Activity (Mus musculus [4]) of the same molecule?
A: 7.2%

Q: And the Activity (Mus musculus [5])?
A: 64.2%

Q: What about the Activity (Mus musculus [6]) of the same molecule?
A: 58.2%

Q: And the Activity (Mus musculus [7])?
A: 59.7%

Q: And the ED50 (Mus musculus [8])?
A: 0.166 mg/kg

Q: And the Ratio (Rattus norvegicus [9])?
A: 0.479

Q: What about the Ratio (Rattus norvegicus [10]) of the same molecule?
A: 0.252

Q: What about the Ratio (Rattus norvegicus [11]) of the same molecule?
A: 0.015

Q: And the Ratio (Rattus norvegicus [12])?
A: 0.018

Q: And the Ratio (Rattus norvegicus [13])?
A: 0.36

Q: And the Ratio (Rattus norvegicus [14])?
A: 0.075

Q: What about the Ratio (Rattus norvegicus [15]) of the same molecule?
A: 0.022

Q: And the Ratio (Rattus norvegicus [16])?
A: 0.947

Q: What about the Ratio (Rattus norvegicus [17]) of the same molecule?
A: 0.024

Q: And the Ratio (Rattus norvegicus [18])?
A: 0.189

Q: What about the Ratio (Rattus norvegicus [19]) of the same molecule?
A: 0.101

Q: And the Ratio (Rattus norvegicus [20])?
A: 0.066

Q: And the Activity (Rattus norvegicus [21])?
A: 21.77%

Q: And the Activity (Rattus norvegicus [22])?
A: 21.71%

Q: What about the Activity (Rattus norvegicus [23]) of the same molecule?
A: 0.37 mg/dL

Q: And the Activity (Rattus norvegicus [24])?
A: 28.54 U/L

Q: What about the Activity (Rattus norvegicus [25]) of the same molecule?
A: 34.58 mg/dL

Q: What about the Activity (Rattus norvegicus [26]) of the same molecule?
A: 11.83 g/dL

Q: And the Activity (Rattus norvegicus [27])?
A: 248.13 U/L

Q: And the Activity (Rattus norvegicus [28])?
A: 157.09 U/L

Q: What about the Activity (Rattus norvegicus [29]) of the same molecule?
A: 22.46 U/L

Q: What about the Activity (Rattus norvegicus [30]) of the same molecule?
A: 4.12 g/dL

Q: What about the Activity (Rattus norvegicus [31]) of the same molecule?
A: 37.39 mg/dL
